The results in this text go back to ChEMBL document CHEMBL1671641, “1,5-benzodiazepines, a novel class of hepatitis C virus polymerase nonnucleoside inhibitors” (Antimicrob Agents Chemother, 2008).

The subject of series [1] is Hepatitis C virus. Briefly: Ratio of EC50 for Hepatitis C virus 796 infected in HuH7 cells to EC50 for Hepatitis C virus 796 harboring NNI P495L mutant site in NS5B infected in HuH7 cells. Type of series: functional, Hepacivirus hominis, Huh-7. The essentials:
(§1)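 NS5B NNI-site mutations were introduced into the genotype 1b ET subgenomic luciferase replicon by site-directed mutagenesis. RNA was made by in vitro transcription and tested in a transient-replication assay.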

Series [2] has as its system Hepatitis C virus. Briefly: Ratio of EC50 for Hepatitis C virus 796 infected in HuH7 cells to EC50 for Hepatitis C virus 796 harboring NNI M423T mutant site in NS5B infected in HuH7 cells. The format is functional, Hepacivirus hominis, Huh-7. The essentials:
as §1

Series [3] deals with Hepatitis C virus. Briefly: Ratio of EC50 for Hepatitis C virus 796 infected in HuH7 cells to EC50 for Hepatitis C virus 796 harboring NNI M414Q mutant site in NS5B infected in HuH7 cells. The format is functional, Hepacivirus hominis, Huh-7. The essentials:
as §1

Series [4] concerns Hepatitis C virus. Briefly: Ratio of EC50 for Hepatitis C virus 796 infected in HuH7 cells to EC50 for Hepatitis C virus 796 harboring NNI Y448A mutant site in NS5B infected in HuH7 cells. Type of series: functional, Hepacivirus hominis, Huh-7. The essentials:
as §1

The subject of series [5] is Hepatitis C virus. Briefly: Ratio of EC50 for Hepatitis C virus 796 infected in HuH7 cells to EC50 for Hepatitis C virus 796 harboring NNI H95R mutant site in NS5B infected in HuH7 cells. Type of series: functional, Hepacivirus hominis, Huh-7. The essentials:
as §1

The subject of series [6] is Hepatitis C virus. Briefly: Ratio of EC50 for Hepatitis C virus 796 infected in HuH7 cells to EC50 for Hepatitis C virus 796 harboring NNI C316Y mutant site in NS5B infected in HuH7 cells. Type of series: functional, Hepacivirus hominis, Huh-7. The essentials: as §1
Series [7] concerns Hepatitis C virus. Briefly: Antiviral activity against Hepatitis C virus 1b infected in human HuH7 cells assessed as inhibition of viral replication after 3 days by luciferase reporter assay. Type of series: functional, organism-based, Hepacivirus hominis, genotype 1b, Huh-7. The essentials: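 HCV 1b subgenomic luciferase reporter replicon (clone ET) cells, 2,500 per well, were exposed to a nine-point 1/4 dilution series for 3 days. Replication was read as luciferase activity. Values are means ± SD from 2 to 23 independent experiments run in quadruplicate.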

The test system of the next series is MT4. Briefly: (§2) Cytotoxicity against LTR-Luc transfected human MT4 cells […] after 3 days by ATPLite assay. Type of series: cell-based. To be noted: mt4, 72 h, 72 h.
A short description of series [8]: Cytotoxicity against CMV-Luc transfected human HuH7 cells after 5 days. Type of series: cell-based, Huh-7. As to conditions: for CC50: huh-7, 120 h, 120 h; for CC50 at 120 h: CMV-Luc transfected HuH7 cells.
Series [9] has as its system Hepatitis C virus. Briefly: Inhibition of Hepatitis C virus 1b J4 recombinant NS5B Cdelta 21 RNA dependent RNA polymerase overexpressed in Escherichia coli BL21 (DE3) by RdRp primer-dependent transcription assay. Set-up: species or system Hepatitis C virus subtype 1b.
Series [10] deals with Hepatitis C virus. Briefly: Inhibition of Hepatitis C virus 1b J4 recombinant NS5B Cdelta 21 RNA dependent RNA polymerase overexpressed in Escherichia coli BL21 (DE3) assessed as [alpha-33P]UTP incorporation by RdRp primer-independent transcription assay. Set-up: species or system Hepatitis C virus subtype 1b. The essentials:
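De novo (primer-independent) RdRp assay: 190 nM NS5BΔ21 (1b J4) with 86 nM HCV 3′ UTR template RNA, 0.5 mM each ATP/GTP/CTP, 10 μM UTP plus [α-³³P]UTP, in 20 mM Tris-HCl pH 7.5, 1 mM DTT, 5 mM MgCl₂, 20 mM NaCl. Incubated 2 h at room temperature, stopped with EDTA/tRNA, TCA-precipitated on filters, and scintillation-counted. Quadruplicate.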

Series [11] has as its system Hepatitis C virus. Briefly: Inhibition of Hepatitis C virus 1b J4 recombinant NS5B Cdelta 21 RNA dependent RNA polymerase overexpressed in Escherichia coli BL21 (DE3). Set-up: species or system Hepatitis C virus subtype 1b.
The nature of series [12]: as §2. Type of series: cell-based.

pEC50, pIC50: −log10 of the molar value. Where only a bound is given, the exact number is not on record here.

`CC(C)N(c1cc(-c2ccccc2)sc1C(=O)O)C(=O)[C@H]1CC[C@H](C)CC1`: the “fold change (FC)” value with Hepatitis C virus [1], in the series on Hepatitis C virus [2], in the series with Hepatitis C virus [3], in the series with Hepatitis C virus [4], in the series with Hepatitis C virus [5] and in the series on Hepatitis C virus [6] was 10 in each case.
With `CC(=O)N1c2ccccc2NC2=C(C(=O)CC(C)(C)C2)C1c1ccc(OCc2ccccc2)cc1` (single isomer, unassigned; 3a), the negative logarithm of the EC50 (pEC50) in the series on Hepatitis C virus [7] (huh-7) is 4.82. Moreover, the CC50 with MT4 is 22.2 µM; in [8], 19.2 µM. The pIC50 with Hepatitis C virus [9] was 6.00; in the series with Hepatitis C virus [10], 6.27.
The matching figures for `CC(=O)N1c2ccccc2NC2=C(C(=O)CC(C)(C)C2)C1c1ccc(OCc2ccccc2)cc1` (single isomer, unassigned; 3b): 5.70, 18.3 µM, 19.7 µM, 4.06 and 4.10.
The matching figures for `CC(=O)N1c2ccccc2NC2=C(C(=O)CC(C)(C)C2)C1c1ccc(OCc2ccccc2)c(Cl)c1` (single isomer, unassigned; 4b): 6.22, 12.9 µM, 21.2 µM, 4.44 and under 4.49.
On to `CC(=O)N1c2ccccc2NC2=C(C(=O)CC(C)(C)C2)C1c1ccc(OCc2ccccc2)cc1Cl` (single isomer, unassigned; 5a), for which the negative logarithm of the EC50 (pEC50) with Hepatitis C virus [7] (huh-7) was 5.03. In addition, the CC50 in the series with MT4 came to 19.5 µM; in [8], 49 µM. Also, the negative-log IC50 (pIC50) in the series on Hepatitis C virus [9] is 6.48.
The matching figures for `CC(=O)N1c2ccccc2NC2=C(C(=O)CC(C)(C)C2)C1c1ccc(OCc2ccccc2)cc1Cl` (single isomer, unassigned; 5b): 5.41, 17.3 µM, 53.7 µM and 4.08.
Take `CC(=O)N1c2ccccc2NC2=C(C(=O)CC(C)(C)C2)C1c1ccc(OCc2ccccc2)cc1` (stereo in doubt; 3): the pIC50 in the series on Hepatitis C virus [11] was 5.52. Further, the negative-log EC50 (pEC50) with Hepatitis C virus [7] (huh-7) was 5.24. Further, the half-maximal cytotoxic concentration (CC50) at 72 h in [12] came to 32 µM. The molecule further registered a CC50 at 120 h in [8] of 32 µM.
With `CC(=O)N1c2ccccc2NC2=C(C(=O)CC(C)(C)C2)C1c1ccc(OCc2ccccc2)c(Cl)c1` (stereo in doubt; 4), the negative-log EC50 (pEC50) with Hepatitis C virus [7] (huh-7) is 5.66. In [12], half-maximal cytotoxicity (CC50 at 72 h) was put at 22.1 µM. In series [8], this molecule yielded a CC50 at 120 h of 40.2 µM.
As for `CC(=O)N1c2ccccc2NC2=C(C(=O)CC(C)(C)C2)C1c1ccc(OCc2ccccc2)cc1Cl` (stereo in doubt; 5), the midpoint of cytotoxicity in series [12], the CC50 at 72 h, lay at 16.7 µM. The midpoint of cytotoxicity in series [8], the CC50 at 120 h, lay at 35.5 µM.
Turning to `CC(=O)N1c2cccc(O)c2NC2=C(C(=O)CC(C)(C)C2)C1c1ccc(OCc2ccccc2)cc1Cl` (stereo in doubt; 7), the negative-log EC50 (pEC50) in the series on Hepatitis C virus [7] (Hepatitis C virus, genotype 1b, Huh-7, 72 h) is 5.84. The molecule also came in with a CC50 at 72 h in series [12] of 17.8 µM. Besides, the cytotoxic concentration (CC50) at 120 h in series [8] is 13.4 µM.
For the molecule `CC(C)C[C@@]1(C(=O)O)C[C@H](C#N)[C@H](c2nccs2)N1C(=O)c1ccc(C(C)(C)C)cc1` [ACYL PYRROLIDINE], the “fold change (FC)” value in the series with Hepatitis C virus [1], in the series on Hepatitis C virus [2], in the series on Hepatitis C virus [3], in the series with Hepatitis C virus [4], in the series on Hepatitis C virus [5] and with Hepatitis C virus [6] was 10 each time.
As for `c1ccc2occc2c1` [BENZOFURAN], the “fold change (FC)” value in the series on Hepatitis C virus [1], in the series on Hepatitis C virus [2], with Hepatitis C virus [3], in the series with Hepatitis C virus [4], with Hepatitis C virus [5] and in the series with Hepatitis C virus [6] was 10 each time.
With `c1ccc2[nH]ccc2c1` [INDOLE], the “fold change (FC)” value in the series with Hepatitis C virus [1], in the series on Hepatitis C virus [2], with Hepatitis C virus [3], with Hepatitis C virus [4], in the series with Hepatitis C virus [5] and with Hepatitis C virus [6] was 10 each time.
